Assay results taken from ChEMBL document CHEMBL1131082, “Discovery and preliminary SAR studies of a novel, nonsteroidal progesterone receptor antagonist pharmacophore” (J Med Chem, 1998).
pIC50, pKi: −log10 of the molar value.

Columns and labels:
Progesterone receptor [1] = biological target: T1, Progesterone receptor (Homo sapiens, UniProt P06401); experiment: In vitro antagonist activity against human progesterone receptor isoform B(hPR-B) in mammalian(CV-1) cells; assay type: functional, cell-based
T1 sequence (P06401 whole entry): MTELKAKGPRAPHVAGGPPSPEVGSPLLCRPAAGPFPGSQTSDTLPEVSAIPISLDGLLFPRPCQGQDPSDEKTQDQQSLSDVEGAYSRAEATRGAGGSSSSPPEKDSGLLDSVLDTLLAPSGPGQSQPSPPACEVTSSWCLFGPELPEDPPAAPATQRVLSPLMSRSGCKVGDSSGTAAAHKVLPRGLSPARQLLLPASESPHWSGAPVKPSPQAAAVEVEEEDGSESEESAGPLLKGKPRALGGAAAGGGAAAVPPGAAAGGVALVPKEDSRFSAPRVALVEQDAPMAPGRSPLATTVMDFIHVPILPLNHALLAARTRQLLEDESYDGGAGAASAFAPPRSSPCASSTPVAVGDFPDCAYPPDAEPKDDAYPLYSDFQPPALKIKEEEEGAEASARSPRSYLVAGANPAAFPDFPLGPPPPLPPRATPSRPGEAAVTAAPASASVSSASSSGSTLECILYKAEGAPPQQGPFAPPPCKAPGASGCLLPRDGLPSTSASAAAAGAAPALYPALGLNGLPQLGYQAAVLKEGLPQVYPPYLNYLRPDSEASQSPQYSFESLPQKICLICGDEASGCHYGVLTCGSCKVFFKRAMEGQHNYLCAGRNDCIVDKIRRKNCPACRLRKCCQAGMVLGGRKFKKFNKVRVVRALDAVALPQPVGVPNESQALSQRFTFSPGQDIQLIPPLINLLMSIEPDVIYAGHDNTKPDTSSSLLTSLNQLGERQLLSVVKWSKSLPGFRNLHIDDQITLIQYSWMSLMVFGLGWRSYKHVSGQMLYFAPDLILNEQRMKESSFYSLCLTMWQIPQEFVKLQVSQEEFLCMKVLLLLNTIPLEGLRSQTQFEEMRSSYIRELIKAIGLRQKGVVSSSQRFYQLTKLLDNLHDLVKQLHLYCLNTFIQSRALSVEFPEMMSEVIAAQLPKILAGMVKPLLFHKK

[2] = biological target: T2, Androgen receptor (Homo sapiens) (UniProt P10275)
T2 sequence (whole entry): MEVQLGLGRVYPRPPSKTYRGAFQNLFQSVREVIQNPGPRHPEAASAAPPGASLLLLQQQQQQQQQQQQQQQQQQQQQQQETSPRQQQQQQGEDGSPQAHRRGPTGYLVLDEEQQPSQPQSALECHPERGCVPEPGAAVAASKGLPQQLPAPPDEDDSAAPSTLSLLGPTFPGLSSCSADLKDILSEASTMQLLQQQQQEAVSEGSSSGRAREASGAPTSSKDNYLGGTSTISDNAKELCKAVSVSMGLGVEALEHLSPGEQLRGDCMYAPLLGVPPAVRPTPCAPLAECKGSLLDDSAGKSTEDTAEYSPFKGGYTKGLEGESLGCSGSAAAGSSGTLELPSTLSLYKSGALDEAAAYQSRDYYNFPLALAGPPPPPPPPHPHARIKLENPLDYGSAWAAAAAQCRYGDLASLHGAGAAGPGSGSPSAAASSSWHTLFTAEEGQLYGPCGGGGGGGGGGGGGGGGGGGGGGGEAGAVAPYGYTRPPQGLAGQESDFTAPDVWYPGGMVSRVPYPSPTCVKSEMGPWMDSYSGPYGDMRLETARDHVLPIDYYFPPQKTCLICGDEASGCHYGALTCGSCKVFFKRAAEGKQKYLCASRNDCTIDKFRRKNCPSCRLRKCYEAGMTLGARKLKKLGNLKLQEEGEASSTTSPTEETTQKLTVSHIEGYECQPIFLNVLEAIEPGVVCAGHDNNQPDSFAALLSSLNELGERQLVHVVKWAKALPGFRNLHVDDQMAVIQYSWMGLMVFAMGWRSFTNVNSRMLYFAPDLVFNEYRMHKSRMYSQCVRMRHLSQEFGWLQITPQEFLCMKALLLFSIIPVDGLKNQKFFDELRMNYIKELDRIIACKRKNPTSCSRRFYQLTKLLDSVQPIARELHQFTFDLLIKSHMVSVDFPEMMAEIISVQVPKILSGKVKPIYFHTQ

[3] = biological target: T3, Mineralocorticoid receptor (Homo sapiens) (UniProt P08235); experiment: Antagonist activity against Mineralocorticoid receptor; assay type: functional
T3 sequence (whole entry): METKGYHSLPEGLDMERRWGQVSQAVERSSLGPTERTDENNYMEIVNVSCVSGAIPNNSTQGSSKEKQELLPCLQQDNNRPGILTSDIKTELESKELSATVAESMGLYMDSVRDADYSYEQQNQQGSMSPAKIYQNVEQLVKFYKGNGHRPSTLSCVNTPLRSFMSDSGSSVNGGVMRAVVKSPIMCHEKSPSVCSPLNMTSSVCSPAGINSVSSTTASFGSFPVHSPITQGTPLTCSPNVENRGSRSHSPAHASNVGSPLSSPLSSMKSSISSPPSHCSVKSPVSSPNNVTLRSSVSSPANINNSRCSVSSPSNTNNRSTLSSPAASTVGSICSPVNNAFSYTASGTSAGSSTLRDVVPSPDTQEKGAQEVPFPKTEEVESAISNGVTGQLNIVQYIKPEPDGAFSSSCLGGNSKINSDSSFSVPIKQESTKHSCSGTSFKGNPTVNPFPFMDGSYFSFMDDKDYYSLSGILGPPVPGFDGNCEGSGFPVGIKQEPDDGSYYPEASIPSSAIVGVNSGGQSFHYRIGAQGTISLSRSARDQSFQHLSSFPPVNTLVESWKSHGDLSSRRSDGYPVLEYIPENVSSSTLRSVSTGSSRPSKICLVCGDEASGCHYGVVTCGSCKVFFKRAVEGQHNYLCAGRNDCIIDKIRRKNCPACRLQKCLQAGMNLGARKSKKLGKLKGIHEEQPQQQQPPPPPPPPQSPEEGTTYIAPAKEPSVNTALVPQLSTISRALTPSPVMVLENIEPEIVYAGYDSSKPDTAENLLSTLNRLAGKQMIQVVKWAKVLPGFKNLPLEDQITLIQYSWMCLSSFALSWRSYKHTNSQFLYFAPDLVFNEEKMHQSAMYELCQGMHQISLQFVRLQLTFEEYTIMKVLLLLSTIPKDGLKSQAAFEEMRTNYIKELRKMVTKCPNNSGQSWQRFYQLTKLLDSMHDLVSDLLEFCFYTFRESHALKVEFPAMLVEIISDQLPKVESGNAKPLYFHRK
How it was run: (§1)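 hMR antagonist cotransfection assay run with an EC50 concentration of aldosterone as agonist. Potency is the IC50. Efficacy is % of maximal inhibition. Values are the mean ± SEM of at least two independent experiments, or one experiment where marked.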

[4] = biological target: T3, Mineralocorticoid receptor (Homo sapiens); experiment: Efficacy as percent inhibition of Mineralocorticoid receptor with aldosterone EC50; how it was run: as §1
Progesterone receptor [5] = biological target: T1, Progesterone receptor; experiment: Binding affinity against Baculovirus-Expressed hPR-A
[6] = biological target: Estrogen receptor (Homo sapiens) (UniProt Q92731+P03372)
[7] = biological target: T4, Glucocorticoid receptor (Homo sapiens) (UniProt P04150)
T4 sequence (whole entry): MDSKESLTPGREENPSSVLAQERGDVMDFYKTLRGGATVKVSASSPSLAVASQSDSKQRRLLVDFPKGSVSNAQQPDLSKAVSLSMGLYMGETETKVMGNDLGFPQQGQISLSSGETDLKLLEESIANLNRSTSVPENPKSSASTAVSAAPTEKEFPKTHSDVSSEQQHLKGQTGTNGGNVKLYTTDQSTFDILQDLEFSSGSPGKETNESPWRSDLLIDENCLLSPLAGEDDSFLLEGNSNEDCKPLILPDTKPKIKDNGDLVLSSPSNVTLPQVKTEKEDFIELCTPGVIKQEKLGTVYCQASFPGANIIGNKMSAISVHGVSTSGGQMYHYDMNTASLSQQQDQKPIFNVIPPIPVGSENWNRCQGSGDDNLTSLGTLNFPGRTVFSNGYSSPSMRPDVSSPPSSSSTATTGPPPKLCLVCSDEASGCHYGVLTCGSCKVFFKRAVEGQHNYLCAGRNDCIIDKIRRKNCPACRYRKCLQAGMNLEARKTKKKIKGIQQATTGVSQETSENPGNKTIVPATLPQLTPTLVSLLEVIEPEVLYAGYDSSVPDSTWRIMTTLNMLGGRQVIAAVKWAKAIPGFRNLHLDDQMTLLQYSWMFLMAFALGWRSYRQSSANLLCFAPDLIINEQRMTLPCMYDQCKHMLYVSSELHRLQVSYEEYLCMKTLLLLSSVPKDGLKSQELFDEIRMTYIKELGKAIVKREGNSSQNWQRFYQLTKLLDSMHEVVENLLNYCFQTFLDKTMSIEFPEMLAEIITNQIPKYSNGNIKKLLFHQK

| SMILES | pIC50 (Progesterone receptor [1]) | Potency [2] | Potency [3] | Efficacy [4] | pKi (Progesterone receptor [5]) | Potency [6] | Potency [7] |
| --- | --- | --- | --- | --- | --- | --- | --- |
| CC1=CC(C)(C)Nc2ccc(-c3cccc(C#N)c3)cc21 | 7.42 | 0.227 µM | > 1 µM | 94% | 7.72 | > 1 µM | > 1 µM |
| CC1=CC(C)(C)Nc2ccc(-c3cc(F)cc(C#N)c3)cc21 |  |  | > 1 µM | 80% |  | > 1 µM | > 1 µM |
| CC1=CC(C)(C)Nc2ccc(-c3cccc(F)c3)cc21 | 6.12 |  |  |  | 6.74 |  |  |
| CN(C)c1ccc([C@H]2C[C@]3(C)[C@@H](CC[C@]3(O)CCCO)[C@@H]3CCC4=CC(=O)CCC4=C32)cc1 |  | 0.269 µM | > 1 µM |  |  |  | 0.027 µM |
| CC1=CC(C)(C)Nc2ccc(-c3ccccc3)cc21 | 6.11 |  |  |  | 6.88 |  |  |
| CC1=CC(C)(C)Nc2ccc(-c3cc(F)cc(F)c3)cc21 | 7.10 |  |  |  | 8.00 |  |  |
| CC1=CC(C)(C)Nc2ccc(-c3cc(F)cc([N+](=O)[O-])c3)cc21 | 7.15 |  |  |  | 8.30 |  |  |
| CC#C[C@]1(O)CC[C@H]2[C@@H]3CCC4=CC(=O)CCC4=C3[C@@H](c3ccc(N(C)C)cc3)C[C@@]21C |  |  | > 1 µM |  |  | > 1 µM |  |
